Data set [1] can be described thus: Specificity index, Ratio of CC50 for MCR5 cells to EC50 for HSV1. The data set is classed as functional. In outline:
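Ratio of CC50 to EC50, both measured in MRC-5 human lung fibroblasts. […] CC50: neutral red uptake after 7 days, 5-fold dilutions from 100 μM to 0.03 μM, OD 540 nm; mean of 3 experiments.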

A short description of data set [2]: Cytotoxicity against human MRC5 cells by neutral red uptake assay. The data set is classed as cell-based. In outline: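 MRC-5 human lung fibroblasts seeded at 2.5 x 10^4 cells/well and incubated 24 h. Medium then replaced with MEM plus 2% FBS. Drug diluted serially 5-fold from 100 μM to 0.03 μM and exposed for 7 days. Cells stained with neutral red for 1 h, dye solubilized in 1% acetic acid/50% ethanol, OD read at 540 nm. CC50 (50% viability reduction) calculated; mean ± SD of 3 experiments.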

Each structure is given as a SMILES string. Where only a bound is given, the exact number is not on record here.

With `CCCCCCCCCCCCCCCCOCCCOP(=O)(O)CC/C=C\Cn1cnc2c(=O)nc(N)[nH]c21`, the Selectivity index in data set [1] came to 2.1. The compound further displayed a 50% cytotoxic concentration (CC50) in data set [2] of 12.2 µM.

As to `Nc1ncnc2c1ncn2C/C=C\CCP(=O)(O)O`, the CC50 in data set [2] is above 100 µM. Same read-out and setting: as for `Cc1cn(C/C=C\CCP(=O)(O)O)c(=O)[nH]c1=O`, the figure is above 100 µM. For the compound `CCCCCCCCCCCCCCCCOCCCOP(=O)(O)CC/C=C\Cn1cnc2c(N)ncnc21`, in data set [1], the Selectivity index was 0.96. Moreover, half-maximal cytotoxicity in data set [2] (CC50) was put at 17.3 µM.

As to `Nc1ccn(C/C=C\CCP(=O)(O)O)c(=O)n1`, the CC50 in data set [2] was above 100 µM.

On to `CCCCCCCCCCCCCCCCOCCCOP(=O)(O)CC/C=C\Cn1ccc(=O)[nH]c1=O`, for which it took 51 µM to reach half-maximal cytotoxicity in data set [2] (CC50). Same read-out and setting: to `Nc1nc(=O)c2ncn(C/C=C\CCP(=O)(O)O)c2[nH]1` belongs above 100 µM.

On to `CCCCCCCCCCCCCCCCOCCCOP(=O)(O)CC/C=C\Cn1ccc(N)nc1=O`, for which, in data set [1], the Selectivity index was determined as 2.38. For the same compound, it took 11.2 µM to reach half-maximal cytotoxicity in data set [2] (CC50). On to `CCCCCCCCCCCCCCCCOCCCOP(=O)(O)CC/C=C\Cn1cc(C)c(=O)[nH]c1=O`, for which the Selectivity index in data set [1] was determined as 8.22. This compound also had a CC50 in data set [2] of 7.4 µM.

On to `O=c1nc(O)ccn1C/C=C\CCP(=O)(O)O`, for which the CC50 in data set [2] was above 100 µM.

Broadly, the CC50 is the concentration at which the toxic effect on the cells reaches its halfway point. Read a high CC50 as lower toxicity to the cells.

The record behind these values is ChEMBL document CHEMBL1146340, “Synthesis of the 5-phosphono-pent-2-en-1-yl nucleosides: a new class of antiviral acyclic nucleoside phosphonates” (Bioorg Med Chem, 2007).
